Experimental data from ChEMBL document CHEMBL1212790, “Triclosan resistance of Pseudomonas aeruginosa PAO1 is due to FabV, a triclosan-resistant enoyl-acyl carrier protein reductase” (2010).
≈ marks a conversion by molar mass, not a printed value. Calls of active or inactive are those of the source. The calls are words filed in the database; no cut-off is given here.

Legend:
[1] = test system: Pseudomonas aeruginosa; assay: Activity of Pseudomonas aeruginosa PA0170 fabV in presence of 100 uM NADH
Procedure, shortened: (§1)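 Cell extracts (2 μg) of the P. aeruginosa deletion strains (PAO170 ΔfabV, PAO272 ΔfabI) were assayed for NADH-dependent enoyl-ACP reductase activity in 70 μl of 0.1 M sodium phosphate pH 7.5 with 0.1 mM NADH. Reactions were started with 100 μM trans-2-decenoyl-ACP and run with or without 15 μg/ml triclosan. Values are means plus standard deviations of three experiments.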

[2] = test system: Pseudomonas aeruginosa; assay: Inhibition of Pseudomonas aeruginosa fabV activity assessed as conversion of […] at 1000 ug/ml in presence of 2.5 M urea
Procedure, shortened: (§2)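 3-Hydroxydecanoyl-ACP dehydrated to trans-2-decenoyl-ACP with E. coli FabZ, then split into tubes holding dried triclosan (added from an ethanol stock and dried down). Purified His-tagged PaFabV or PaFabI added; reduction in 0.1 M sodium phosphate pH 7.0 with NADH, 1 h. Products resolved by conformationally sensitive PAGE with 2.5 M urea and Coomassie staining.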

[3] = test system: Escherichia coli; assay: Antibacterial activity against Escherichia coli MG1655 pZL17 expressing Pseudomonas aeruginosa fabI gene assessed as microbial growth inhibition; assay type: functional
Procedure, shortened: (§3)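 Triclosan MIC on LB agar plates carrying serial dilutions of triclosan; cells plated and plates incubated at 37°C. MIC taken as the triclosan concentration of the first plate without growth. E. coli hosts (W3110, MG1655) carried pBluescript SK(+)-derived plasmids encoding fabV or fabI, or the empty vector.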

[4] = test system: Escherichia coli; assay: Antibacterial activity against Escherichia coli W3110 containing pZL19 expressing sEscherichia coli fabI gene assessed as microbial growth inhibition; assay type: functional; procedure, shortened: as §3
[5] = test system: Pseudomonas aeruginosa; assay: Inhibition of wild type Pseudomonas aeruginosa ENR assessed as reduction of [1-14C]acetate incorporation into phospholipids
[6] = test system: Pseudomonas aeruginosa; assay: Antibacterial activity against Pseudomonas aeruginosa PA01 assessed as microbial growth inhibition; assay type: functional
[7] = test system: Pseudomonas aeruginosa; assay: Inhibition of Pseudomonas aeruginosa PA0170 fabV assessed as reduction of Enoyl-[acyl-carrier-protein] reductase activity at 15 ug/ml
Procedure, shortened: (§4)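 Cell-extract ENR assay (70 μl) in 0.1 M sodium phosphate pH 7.5 with 0.1 mM NADH and 2 μg of cell extract. Started with 100 μM trans-2-decenoyl-ACP, with or without 15 μg/ml triclosan. NADH-dependent activity followed as the drop in A340. Means plus standard deviations of three experiments.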

[8] = test system: Pseudomonas aeruginosa; assay: Antibacterial activity against Pseudomonas aeruginosa PA0272 lacking fabI assessed as microbial growth inhibition
[9] = test system: Escherichia coli; assay: Antibacterial activity against Escherichia coli MG1655 containing empty vector pBluescript assessed as microbial growth inhibition; assay type: functional; procedure, shortened: as §3
[10] = test system: Pseudomonas aeruginosa; assay: Antibacterial activity against Pseudomonas aeruginosa PA0170 lacking fabV gene assessed as microbial growth inhibition
[11] = test system: Pseudomonas aeruginosa; assay: Inhibition of Pseudomonas aeruginosa PA0170 fabV assessed as reduction of [1-14C]acetate incorporation into phospholipids
[12] = target: T1, Enoyl-[acyl-carrier-protein] reductase [NADH] FabI (Pseudomonas aeruginosa) (UniProt Q9ZFE4); assay: Inhibition of Pseudomonas aeruginosa PAO272 fabI assessed as reduction of [1-14C]acetate incorporation into phospholipids
T1 sequence (whole entry): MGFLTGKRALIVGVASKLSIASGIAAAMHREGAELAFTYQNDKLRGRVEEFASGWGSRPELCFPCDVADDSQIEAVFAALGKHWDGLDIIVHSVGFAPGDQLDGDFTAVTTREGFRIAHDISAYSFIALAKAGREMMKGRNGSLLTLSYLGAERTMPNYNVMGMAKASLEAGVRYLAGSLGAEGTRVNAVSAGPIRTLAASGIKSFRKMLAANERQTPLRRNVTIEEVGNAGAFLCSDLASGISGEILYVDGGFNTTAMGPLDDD

[13] = target: T1, Enoyl-[acyl-carrier-protein] reductase [NADH] FabI (Pseudomonas aeruginosa); assay: Inhibition of Pseudomonas aeruginosa PAO272 fabI assessed as reduction of Enoyl-[acyl-carrier-protein] reductase activity at 15 ug/ml; procedure, shortened: as §4
[14] = test system: Escherichia coli; assay: Antibacterial activity against Escherichia coli MG1655 containing pZL19 expressing Escherichia coli fabI gene assessed as microbial growth inhibition; assay type: functional; procedure, shortened: as §3
[15] = test system: Escherichia coli; assay: Antibacterial activity against Escherichia coli MG1655 pZL16 expressing Pseudomonas aeruginosa fabV gene assessed as microbial growth inhibition; assay type: functional; procedure, shortened: as §3
[16] = test system: Escherichia coli; assay: Antibacterial activity against Escherichia coli W3110 containing pZL16 expressing sPseudomonas aeruginosa fabV gene assessed as microbial growth inhibition; assay type: functional; procedure, shortened: as §3
[17] = test system: Pseudomonas aeruginosa; assay: Inhibition of wild type Pseudomonas aeruginosa ENR at 15 ug/ml; procedure, shortened: as §4
[18] = target: T1, Enoyl-[acyl-carrier-protein] reductase [NADH] FabI (Pseudomonas aeruginosa); assay: Inhibition of Pseudomonas aeruginosa fabI activity assessed as conversion of […] at 10 ug/ml in presence of 2.5 M urea; procedure, shortened: as §2
[19] = test system: Escherichia coli; assay: Antibacterial activity against Escherichia coli W3110 containing empty vector pBluescript at 37 deg C; assay type: functional; procedure, shortened: as §3
[20] = test system: Escherichia coli; assay: Antibacterial activity against Escherichia coli W3110 containing pZL17 expressing Pseudomonas aeruginosa fabI gene assessed as microbial growth inhibition; assay type: functional; procedure, shortened: as §3
[21] = compound: C/C=C/C(=O)SCCNC(=O)CCNC(=O)[C@@H](O)C(C)(C)COP(=O)(O)OP(=O)(O)OC[C@H]1O[C@@H](n2cnc3c(N)ncnc32)[C@H](O)[C@@H]1OP(=O)(O)O; assay: Inhibition of Pseudomonas aeruginosa PAO272 fabI in presence of 100 uM NADH; procedure, shortened: as §1

Molecule: C/C=C/C(=O)SCCNC(=O)CCNC(=O)[C@@H](O)C(C)(C)COP(=O)(O)OP(=O)(O)OC[C@H]1O[C@@H](n2cnc3c(N)ncnc32)[C@H](O)[C@@H]1OP(=O)(O)O
- Km [1]: 704 µM
- Vmax [1]: 7.9 nmol/min/mg

Molecule: Oc1cc(Cl)ccc1Oc1ccc(Cl)cc1Cl [TRICLOSAN]
- inhibition [2]: inactive
- MIC [3]: 4 µg/mL (≈ 13.8 µM)
- MIC [4]: 3 µg/mL (≈ 10.4 µM)
- inhibition [5]: inactive
- MIC [6]: > 2000 µg/mL
- inhibition [7]: 15%
- MIC [8]: > 2000 µg/mL
- MIC [9]: 0.2 µg/mL (≈ 0.691 µM)
- MIC [10]: 1 µg/mL (≈ 3.45 µM)
- inhibition [11]: Active
- inhibition [12]: inactive
- inhibition [13]: inactive
- MIC [14]: 3 µg/mL (≈ 10.4 µM)
- MIC [15]: > 2000 µg/mL
- MIC [16]: > 2000 µg/mL
- inhibition [17]: 29%
- inhibition [18]: Active
- MIC [19]: 0.2 µg/mL (≈ 0.691 µM)
- MIC [20]: 4 µg/mL (≈ 13.8 µM)

B1: Enoyl-[acyl-carrier-protein] reductase [NADH] FabI (Pseudomonas aeruginosa), Q9ZFE4 (protein)
chain: MGFLTGKRALIVGVASKLSIASGIAAAMHREGAELAFTYQNDKLRGRVEEFASGWGSRPELCFPCDVADDSQIEAVFAALGKHWDGLDIIVHSVGFAPGDQLDGDFTAVTTREGFRIAHDISAYSFIALAKAGREMMKGRNGSLLTLSYLGAERTMPNYNVMGMAKASLEAGVRYLAGSLGAEGTRVNAVSAGPIRTLAASGIKSFRKMLAANERQTPLRRNVTIEEVGNAGAFLCSDLASGISGEILYVDGGFNTTAMGPLDDD
- Km [21]: 4.7 µM
- Vmax [21]: 1.5 nmol/min/mg
